In experiment [1] the target is Serotonin 2 (5-HT2) receptor (Rattus norvegicus). Put plainly: Inhibitory activity by measuring its ability to displace [3H]ketanserin from serotonin receptor in rat brain.
The target of the next experiment is Opioid receptor (Rattus norvegicus, UniProt P33533+P34975+P33535). Nature of the experiment: Inhibition of [3H]naxolone binding to opiate receptors in rat brain. In kind it is tissue-based.
Experiment [2] has as its target Sigma receptor (Rattus norvegicus). Nature of the experiment: Tested for inhibitory activity by measuring its ability to displace [3H]3-PPP from sigma receptor in rat brain.
The next experiment has as its target Translocator protein (Rattus norvegicus, UniProt P16257). Put plainly: Binding affinity against mitochondrial DBI complex (peripheral benzodiazepine receptor) using primary cultures of glial cells. In short, it runs like this:
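Glia from cerebella of 8-day-old Sprague–Dawley rat pups, trypsin-dissociated and grown 14 days (~95% astroglia). Cells lysed in 50 mM Hepes pH 7.4, 4 μg protein per tube. Incubated with [3H]4'-chlorodiazepam and competitor for 90 min at 4 °C, then filtered. Nonspecific binding defined with 10 μM 4'-chlorodiazepam. Triplicate competition curves; IC50 by nonlinear regression, converted to Ki (Bylund–Yamamura).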

Experiment [3] deals with GABA-A receptor; anion channel. Put plainly: Inhibitory activity at GABA A receptor, measured by the ability to displace [35S]TBPS from GABA A receptor in rat brain. The format is tissue-based.
The target in the next experiment is Glutamate NMDA receptor. Put plainly: Inhibitory activity by measuring its ability to displace [3H]-MK-801 from glutamate(NMDA) receptor in rat brain. The format is tissue-based.
Experiment [4] has as its target T1, Gastrin/cholecystokinin type B receptor (Rattus norvegicus, UniProt P30553).
T1 sequence (P30553 whole entry): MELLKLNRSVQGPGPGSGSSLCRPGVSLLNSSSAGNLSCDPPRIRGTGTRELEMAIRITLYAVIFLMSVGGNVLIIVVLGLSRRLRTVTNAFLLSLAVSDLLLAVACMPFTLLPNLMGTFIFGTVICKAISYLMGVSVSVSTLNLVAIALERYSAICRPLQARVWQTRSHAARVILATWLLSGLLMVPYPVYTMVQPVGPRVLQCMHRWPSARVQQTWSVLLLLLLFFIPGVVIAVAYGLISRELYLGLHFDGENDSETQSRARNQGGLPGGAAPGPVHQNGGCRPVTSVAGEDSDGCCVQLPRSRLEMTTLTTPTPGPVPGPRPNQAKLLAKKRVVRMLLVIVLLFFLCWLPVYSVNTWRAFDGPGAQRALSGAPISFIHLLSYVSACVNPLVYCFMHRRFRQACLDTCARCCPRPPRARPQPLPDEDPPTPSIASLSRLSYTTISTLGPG
Nature of the experiment: Inhibitory activity by measuring its ability to displace [3H]L-365260 from cholecystokinin receptor in rat brain. The format is tissue-based.

The nature of experiment [5]: Tested for inhibitory activity by measuring its ability to displace [3H]AMPA from glutamate (non-NMDA) receptor in rat brain. In kind it is tissue-based.
The target of the next experiment is Cannabinoid receptor 1 (Rattus norvegicus, UniProt P20272). Put plainly: Inhibitory activity, measured by displacement [3H]CP-55940 from cannabinoid receptor (CB1) in rat brain. The format is tissue-based.
Chain of Cannabinoid receptor 1 (P20272 whole entry): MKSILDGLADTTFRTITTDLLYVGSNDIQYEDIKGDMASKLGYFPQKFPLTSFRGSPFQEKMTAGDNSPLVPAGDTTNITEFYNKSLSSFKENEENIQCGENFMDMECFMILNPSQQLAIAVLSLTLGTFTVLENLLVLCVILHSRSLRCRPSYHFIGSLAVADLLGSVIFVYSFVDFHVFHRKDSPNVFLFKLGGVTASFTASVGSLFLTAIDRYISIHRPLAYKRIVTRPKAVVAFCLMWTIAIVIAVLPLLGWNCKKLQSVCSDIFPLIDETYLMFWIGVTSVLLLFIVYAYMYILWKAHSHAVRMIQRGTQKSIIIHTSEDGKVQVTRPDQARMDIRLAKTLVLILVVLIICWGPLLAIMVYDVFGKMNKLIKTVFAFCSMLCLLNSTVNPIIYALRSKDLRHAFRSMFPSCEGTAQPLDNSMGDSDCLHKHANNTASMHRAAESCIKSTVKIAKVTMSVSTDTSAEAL
The nature of experiment [6]: Inhibitory activity at GABA B receptor, measured by the ability to displace [3H]baclofen from GABA B receptor in rat brain. In kind it is tissue-based.
Experiment [7] has as its target Adrenergic receptor alpha. Nature of the experiment: Inhibitory activity by measuring its ability to displace [3H]clonidine from alpha-adrenergic receptor in rat brain. The format is tissue-based.
Experiment [8] concerns the target Adrenergic receptor alpha. Put plainly: Inhibitory activity by measuring its ability to displace [3H]WB-4101 from alpha-adrenergic receptor in rat brain. In kind it is tissue-based.
Another experiment addresses Adrenergic receptor beta (Rattus norvegicus, UniProt P18090+P10608+P26255). Nature of the experiment: Inhibitory activity by measuring its ability to displace [125I]pindolol from beta-adrenergic receptor in rat brain. The format is tissue-based.
Experiment [9] concerns the target GABA-A receptor; anion channel. Nature of the experiment: Inhibitory activity at GABA A receptor, measured by the ability to displace [3H]zolpidem from GABA A receptor in rat brain. In kind it is tissue-based.
The nature of experiment [10]: Inhibitory activity by measuring its ability to displace [3H]spiperone from dopamine or serotonin 5-HT-1 receptors in rat brain. In kind it is tissue-based.
Experiment [11] addresses GABA-A receptor; anion channel. Nature of the experiment: Inhibitory activity at GABA A receptor, measured by the ability to displace [3H]GABA from GABA A receptor in rat brain. The format is tissue-based.
A short description of experiment [12]: Inhibitory activity by measuring its ability to displace [3H]glycine from glycine receptor in rat brain. The format is tissue-based.
Experiment [13] addresses GABA-A receptor; anion channel. Put plainly: Inhibitory activity at GABA A receptor, measured by the ability to displace [3H]flumazenil from GABA A receptor in rat brain. In kind it is tissue-based.

Chain of Translocator protein (P16257 whole entry, looked up): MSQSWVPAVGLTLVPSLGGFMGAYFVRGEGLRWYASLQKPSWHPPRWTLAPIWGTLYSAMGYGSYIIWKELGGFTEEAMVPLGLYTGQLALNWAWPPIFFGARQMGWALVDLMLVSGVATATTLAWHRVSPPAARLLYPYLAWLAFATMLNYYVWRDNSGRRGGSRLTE

The term IC50 denotes the midpoint of a concentration-inhibition curve. The term Ki denotes the dissociation constant of the complex between target and ligand, obtained from inhibition or displacement. With `CCCN(CCC)C(=O)CCc1c(-c2ccc(Cl)cc2)[nH]c2ccc(Cl)cc12`, the IC50 (in experiment [1]; at Opioid receptor; in experiment [2]; in experiment [3]; at Glutamate NMDA receptor; in experiment [4]) was greater than 1000 nM throughout. For the same compound, the IC50 (in experiment [5]; at Cannabinoid receptor 1; in [6]; in [7]; in experiment [8]; on Adrenergic receptor beta) was greater than 1000 nM in each case. In addition, the IC50 in [9], in experiment [10], in experiment [11], in [12] and in [13] was greater than 1000 nM each time. The compound also displayed a Ki at Translocator protein of 71 nM.
In the case of `c1ccc(-c2[nH]c3ccccc3c2CC2=NCCN2)cc1`, the half-maximal inhibitory concentration (IC50) (in experiment [1]; at Opioid receptor; in experiment [2]; in [3]; on Glutamate NMDA receptor; in experiment [4]) was greater than 1000 nM each time. The IC50 (in experiment [5]; at Cannabinoid receptor 1; in experiment [6]; in experiment [7]; in experiment [8]; at Adrenergic receptor beta) was greater than 1000 nM each time. The IC50 in experiment [9], in experiment [10], in experiment [11], in experiment [12] and in experiment [13] was greater than 1000 nM throughout.
In the case of `O=C1Cc2c(-c3ccccc3)[nH]c3cccc(c23)N1`, the IC50 (in experiment [1]; on Opioid receptor; in [2]; in experiment [3]; at Glutamate NMDA receptor; in [4]) was greater than 1000 nM in each case. Besides, the IC50 (in experiment [5]; on Cannabinoid receptor 1; in experiment [6]; in experiment [7]; in experiment [8]; at Adrenergic receptor beta) was greater than 1000 nM in each case. The IC50 in experiment [9], in experiment [10], in experiment [11], in [12] and in [13] was greater than 1000 nM each time.
As for `CCCN(CCC)C(=O)Cc1c(-c2ccccc2)[nH]c2cc(F)ccc12`, the IC50 (in experiment [1]; at Opioid receptor; in experiment [2]; in [3]; on Glutamate NMDA receptor; in [4]) was greater than 1000 nM in each case. In addition, the half-maximal inhibitory concentration (IC50) (in experiment [5]; on Cannabinoid receptor 1; in experiment [6]; in experiment [7]; in [8]; at Adrenergic receptor beta) was greater than 1000 nM in each case. In addition, the half-maximal inhibitory concentration (IC50) in experiment [9], in experiment [10], in experiment [11], in [12] and in [13] was greater than 1000 nM throughout. At Translocator protein, this compound came in with an inhibitory constant (Ki) of 202 nM.
In the case of `CCCCCCCCCCNC(=O)Cc1c(-c2ccccc2)[nH]c2ccccc12`, the concentration for half-maximal inhibition (IC50) (in experiment [1]; on Opioid receptor; in experiment [2]; in [3]; at Glutamate NMDA receptor; in experiment [4]) was greater than 1000 nM in each case. Also, the IC50 (in [5]; on Cannabinoid receptor 1; in [6]; in experiment [7]; in experiment [8]; at Adrenergic receptor beta) was greater than 1000 nM in each case. Also, the IC50 in experiment [9], in experiment [10], in [11], in [12] and in [13] was greater than 1000 nM in each case. The Ki on Translocator protein is greater than 1000 nM.
Regarding `CCCN(CCC)C(=O)/C=C/c1c(-c2ccc(Cl)cc2)[nH]c2ccccc12`, the IC50 (in experiment [1]; on Opioid receptor; in experiment [2]; in experiment [3]; on Glutamate NMDA receptor; in experiment [4]) was greater than 1000 nM throughout. Moreover, the IC50 (in [5]; on Cannabinoid receptor 1; in experiment [6]; in [7]; in [8]; at Adrenergic receptor beta) was greater than 1000 nM each time. Moreover, the 50% inhibitory concentration (IC50) in experiment [9], in experiment [10], in experiment [11], in [12] and in experiment [13] was greater than 1000 nM each time. Moreover, on Translocator protein, the Ki was 400 nM.
For the compound `CCCN(CCC)C(=O)Cc1c(-c2ccc(Cl)cc2)n(C)c2ccccc12`, the IC50 (in experiment [1]; on Opioid receptor; in experiment [2]; in experiment [3]; on Glutamate NMDA receptor; in experiment [4]) was greater than 1000 nM each time. The IC50 (in experiment [5]; on Cannabinoid receptor 1; in experiment [6]; in experiment [7]; in [8]; on Adrenergic receptor beta) was greater than 1000 nM each time. The half-inhibitory concentration (IC50) in experiment [9], in [10], in experiment [11], in experiment [12] and in experiment [13] was greater than 1000 nM in each case. Further, the affinity at Translocator protein corresponds to a Ki of 340 nM.
Regarding `CCCCCN(CCCCC)C(=O)Cc1c(-c2ccc(F)cc2)[nH]c2ccccc12`, the concentration for half-maximal inhibition (IC50) (in [1]; on Opioid receptor; in experiment [2]; in experiment [3]; on Glutamate NMDA receptor; in experiment [4]) was greater than 1000 nM each time. Further, the IC50 (in experiment [5]; on Cannabinoid receptor 1; in experiment [6]; in experiment [7]; in [8]; on Adrenergic receptor beta) was greater than 1000 nM in each case. Further, the 50% inhibitory concentration (IC50) in experiment [9], in experiment [10], in experiment [11], in experiment [12] and in experiment [13] was greater than 1000 nM each time. The compound further showed a Ki on Translocator protein of 15 nM.
On to `CCCN(CCC)C(=O)Cc1c(-c2ccc(Br)cc2)[nH]c2ccccc12`, for which the concentration for half-maximal inhibition (IC50) (in [1]; on Opioid receptor; in experiment [2]; in [3]; on Glutamate NMDA receptor; in experiment [4]) was greater than 1000 nM in each case. Further, the IC50 (in [5]; at Cannabinoid receptor 1; in experiment [6]; in experiment [7]; in [8]; on Adrenergic receptor beta) was greater than 1000 nM in each case. In addition, the IC50 in experiment [9], in experiment [10], in experiment [11], in [12] and in [13] was greater than 1000 nM in each case. On Translocator protein, this compound showed a Ki of 216 nM.

Values taken from ChEMBL document CHEMBL1126834, “Chemistry, binding affinities, and behavioral properties of a new class of "antineophobic" mitochondrial DBI receptor complex (mDRC) ligands” (J Med Chem, 1993).
